Values joined by “and” are separate entries in the source; they are usually repeats but may differ in a detail not shown here. Identical values can stand only once.
Experiments:
Mus musculus [1] = test: Compound tested for the effect on total white blood cell count and reported as percentage change from control on day 3 at 11.31 mg/kg (ip); type: functional
How it was run: (§1)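 Total white blood cell count in mice. Treatment was intraperitoneal at the listed mg/kg doses, 10 mice per group. Counts were taken on days 3, 5 and 7 and expressed as % change from control, with the control being each group's predose value. Significance was taken at p ≤ 0.05.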

[2] = system: Lewis lung carcinoma cell line; test: Effect of compound on Lewis Lung carcinoma after single dose injected intraperitoneally on day 1 recorded as percentage of cured animals at OD of 64 mg/kg; details: Mus musculus, route intraperitoneal
Mus musculus [3] = test: Compound tested for the effect on total white blood cell count and reported as percentage change from control on day 7 at 40.25 mg/kg (ip); type: functional; how it was run: as §1
[4] = system: Lewis lung carcinoma cell line; test: Effect of compound on Lewis Lung carcinoma after single ip injection on day 1 recorded as animal weight difference of the treated and the control (T-C) at OD of 64-2 mg/kg; type: functional, Mus musculus
Mus musculus [5] = test: Compound tested for the effect on total white blood cell count and reported as percentage change from control on day 3 at 40.25 mg/kg (ip); type: functional; how it was run: as §1
Mus musculus [6] = test: Compound tested for the effect on total white blood cell count and reported as percentage change from control on day 3 at 22.63 mg/kg (ip); type: functional; how it was run: as §1
Mus musculus [7] = test: Compound tested for the effect on total white blood cell count and reported as percentage change from control on day 5 at 90.5 mg/kg (ip); type: functional; how it was run: as §1
[8] = system: Lewis lung carcinoma cell line; test: Effect of compound on Lewis Lung carcinoma after single dose injected intraperitoneally on day 1 recorded as animal weight difference of the treated and the control (T-C) at OD of 64 mg/kg; type: functional, Mus musculus; details: route intraperitoneal
Mus musculus [9] = test: Compound tested for the effect on total white blood cell count and reported as percentage change from control on day 5 at 22.63 mg/kg (ip); type: functional; how it was run: as §1
Mus musculus [10] = test: Compound tested for the effect on total white blood cell count and reported as percentage change from control on day 3 at 90.5 mg/kg (ip); type: functional; how it was run: as §1
Mus musculus [11] = test: Compound tested for the effect on total white blood cell count and reported as percentage change from control on day 5 at 40.25 mg/kg (ip); type: functional; how it was run: as §1
3EM 37 [12] = test: Compound tested for toxicity against 3EM 37 mouse ependymoblastoma after single ip injection on day 1 at optimal dose (OD) of 100 mg/kg on the 5th day after the injection of the compound; (10/10); details: route intraperitoneal
3EM 37 [13] = test: Compound tested for activity against 3EM 37 mouse ependymoblastoma after single ip injection on day 1 at optimal dose of 128 mg/kg (Dose range 256-16); type: functional; details: route intraperitoneal
3EM 37 [14] = test: Effect of compound on 3EM 37 mouse ependymoblastoma after single ip injection on day 1 recorded as percentage of cured animals at OD of 100 mg/kg; type: functional; details: route intraperitoneal
3EM 37 [15] = test: Effect of compound on 3EM 37 mouse ependymoblastoma after single ip injection on day 1 recorded as animal weight difference of the treated and the control (T-C) at OD of 100 mg/kg; type: functional; details: route intraperitoneal

SMILES | Change (Mus musculus [1]) [%] | T/C [2] [%] | Change (Mus musculus [3]) [%] | Optimal dose [4] [mg/kg] | Change (Mus musculus [5]) [%] | Change (Mus musculus [6]) [%] | Change (Mus musculus [7]) [%] | T-C [8] [g] | Change (Mus musculus [9]) | Change (Mus musculus [10]) [%] | Change (Mus musculus [11]) [%] | Survival (3EM 37 [12]) | Optimal dose (3EM 37 [13]) [mg/kg] | T/C (3EM 37 [14]) [%] | T-C (3EM 37 [15]) [g]
O=NN(CCCl)C(=O)NCCCl [CARMUSTINE] | -47 | >353 | -41 | 32 | -46 | -33 | -48 | -3.5 | -28% and -42% | -68 | -22 |  |  |  | 
CC1CCC(NC(=O)N(CCCl)N=O)CC1 (stereo not given) [SEMUSTINE] |  |  |  |  |  |  |  |  |  |  |  | 9 | 128 | 204 | 1

Source: ChEMBL document CHEMBL1121486, “Synthesis of nitrosourea derivatives of pyridine and piperidine as potential anticancer agents” (1980)
